Assay [1] in a line: Anticlonogenic activity in human HCT116 cells after 6 days by crystal violet staining based assay. It counts as functional. As to conditions: HCT-116, 144 h. The method, boiled down:
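HCT116 colon cancer cells, long-term clonogenic survival assay. Compound exposure for six days at 0, 5, 10 and 20 µM (results section also lists 40 µM). Colonies stained with 0.1% crystal violet and quantified by densitometry. GI50 computed from the concentration–response data.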

In assay [2] the target is Mitogen-activated protein kinase 8 (Homo sapiens) (UniProt P45983). Nature of the assay: Increase in JNK1 phosphorylation at Thr183/Tyr185 residues in human HCT116 cells at 50 to 200 uM after 12 hrs by Western blot analysis. The format is cell-based. The following applies: HCT-116. The method, boiled down: (§1)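 HCT116 cells exposed to 0, 50, 100 or 200 µM for 1 and 12 h. Whole-cell lysates immunoblotted with an antibody specific for phospho-JNK1/2 (Thr183/Tyr185), with GAPDH as the internal loading control.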

Assay [3] has as its system HCT-116. Nature of the assay: Induction of apoptosis in human HCT116 cells assessed as necrotic cells at 50 uM after 24 hrs by FITC-annexin V/propidium iodide staining based fluorescence assay (reference value: 2%). It counts as functional.
Assay [4] in a line: Cytotoxicity against human HCT116 cells assessed as decrease in cell viability at 80 uM after 24 hrs by CCK-8 assay. It counts as functional, HCT-116. The method, boiled down:
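HCT116 cells seeded at 5 × 10^3 per well and treated 24 h at 10, 20, 40, 80 and 100 µM. Viability read with CCK-8 as absorbance at 450 nm. Compared with vehicle by one-way ANOVA followed by Sidak's multiple comparisons test.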

In assay [5] the test system is HCT-116. The assay is described as follows: Induction of apoptosis in human HCT116 cells assessed as viable cells at 50 uM after 24 hrs by FITC-annexin V/propidium iodide staining based fluorescence assay (reference value: 90%). The format is functional. As to conditions: HCT-116, 24 h, read-out: Activity.
Assay [6] addresses Mitogen-activated protein kinase 9 (Homo sapiens) (UniProt P45984). The assay is described as follows: Increase in JNK2 phosphorylation at Thr183/Tyr185 residues in human HCT116 cells at 50 to 200 uM after 12 hrs by Western blot analysis. The format is cell-based. The following applies: HCT-116. The method, boiled down: as §1
For assay [7], the system named is HCT-116. The assay is described as follows: Induction of apoptosis in human HCT116 cells assessed as late apoptotic cells at 50 uM after 24 hrs by FITC-annexin V/propidium iodide staining based fluorescence assay (reference value: 3%). It counts as functional.
The test system of assay [8] is HCT-116. The assay is described as follows: Induction of apoptosis in human HCT116 cells assessed as early apoptotic cells at 50 uM after 24 hrs by FITC-annexin V/propidium iodide staining based fluorescence assay (reference value: 6%). The format is functional.
For assay [9], the target named is Mitogen-activated protein kinase 8 (Homo sapiens) (UniProt P45983). Nature of the assay: Increase in JNK1 phosphorylation at Thr183/Tyr185 residues in human HCT116 cells at 50 to 200 uM measured up to 1 hr by Western blot analysis. It counts as cell-based. The following applies: HCT-116. The method, boiled down: as §1
Assay [10] has as its system HCT-116. Nature of the assay: Induction of apoptosis in human HCT116 cells assessed as increase in PARP cleavage at 50 uM measured up to 24 hrs by immuno blot analysis. It counts as functional, cell-based. A digest of the protocol:
(§2)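 HCT116 cells exposed to 50 µM for 0, 12 and 24 h. Total cell lysates immunoblotted with antibodies against cleaved caspase-9, cleaved caspase-3 and PARP.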

In assay [11] the target is Mitogen-activated protein kinase 9 (Homo sapiens) (UniProt P45984). Nature of the assay: Increase in JNK2 phosphorylation at Thr183/Tyr185 residues in human HCT116 cells at 50 to 200 uM measured up to 1 hr by Western blot analysis. As to conditions: HCT-116. It counts as cell-based. A digest of the protocol: as §1
Assay [12] deals with HCT-116. The assay is described as follows: Induction of apoptosis in human HCT116 cells assessed as increase in caspase-3 cleavage at 50 uM by immuno blot analysis. The format is functional, cell-based. The following applies: TDE = time-dependent effect. The method, boiled down: as §2
Assay [13] deals with Mitogen-activated protein kinase 8 (Homo sapiens) (UniProt P45983). The assay is described as follows: Increase in JNK1 phosphorylation at Thr183/Tyr185 residues in human HCT116 cells at 50 to 200 uM measured up to 12 hrs by Western blot analysis. The format is cell-based. The following applies: HCT-116. The method, boiled down:
as §1

For assay [14], the target named is Mitogen-activated protein kinase 9 (Homo sapiens) (UniProt P45984). Nature of the assay: Increase in JNK2 phosphorylation at Thr183/Tyr185 residues in human HCT116 cells at 50 to 200 uM measured up to 12 hrs by Western blot analysis. As to conditions: HCT-116. It counts as cell-based. A digest of the protocol: as §1
Assay [15] has as its system HCT-116. The assay is described as follows: Induction of apoptosis in human HCT116 cells assessed as increase in caspase-9 cleavage at 50 uM by immuno blot analysis. The format is functional, cell-based. The following applies: TDE = time-dependent effect. A digest of the protocol:
as §2

Active and inactive are the calls of the source. The rule behind the calls is not given here.

Sequence of Mitogen-activated protein kinase 8 (Homo sapiens) (P45983 whole entry): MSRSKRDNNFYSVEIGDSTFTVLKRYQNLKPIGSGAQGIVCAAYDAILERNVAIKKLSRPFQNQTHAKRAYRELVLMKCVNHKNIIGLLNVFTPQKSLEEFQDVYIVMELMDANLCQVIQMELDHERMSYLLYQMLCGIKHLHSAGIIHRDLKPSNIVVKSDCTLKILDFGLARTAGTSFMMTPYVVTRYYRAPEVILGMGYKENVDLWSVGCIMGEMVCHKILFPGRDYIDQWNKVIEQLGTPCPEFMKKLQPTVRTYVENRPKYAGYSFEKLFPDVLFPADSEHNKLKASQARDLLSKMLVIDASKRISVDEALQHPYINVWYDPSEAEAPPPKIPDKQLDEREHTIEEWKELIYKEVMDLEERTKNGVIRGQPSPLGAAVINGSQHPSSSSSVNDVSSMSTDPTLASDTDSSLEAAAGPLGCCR
Sequence of Mitogen-activated protein kinase 9 (Homo sapiens) (P45984 whole entry, looked up): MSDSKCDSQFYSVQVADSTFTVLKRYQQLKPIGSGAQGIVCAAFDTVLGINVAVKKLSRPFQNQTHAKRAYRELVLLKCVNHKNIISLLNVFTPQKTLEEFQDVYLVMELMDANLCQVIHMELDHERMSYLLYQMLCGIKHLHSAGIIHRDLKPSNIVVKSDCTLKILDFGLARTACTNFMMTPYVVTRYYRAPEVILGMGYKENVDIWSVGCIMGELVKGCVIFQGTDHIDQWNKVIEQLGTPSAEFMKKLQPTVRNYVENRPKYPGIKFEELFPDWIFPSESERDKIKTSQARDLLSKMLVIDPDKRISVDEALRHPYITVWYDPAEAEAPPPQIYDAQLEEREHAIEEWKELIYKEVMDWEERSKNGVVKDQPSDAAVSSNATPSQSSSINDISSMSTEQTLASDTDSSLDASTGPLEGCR

`COc1ccc(C(=O)Oc2cc(O)c3c(c2)O[C@H](c2ccc(OC)c(OC(=O)c4ccc(OC)cc4)c2)CC3=O)cc1`: in assay [1], halving of growth (GI50) required 35.7 µM. This counts as double-digit micromolar.

In turn, `COc1ccc([C@@H]2CC(=O)c3c(O)cc(OC(=O)Cc4ccccc4)cc3O2)cc1OC(=O)Cc1ccccc1` yielded a 50% growth inhibitory concentration (GI50) in [1] of 63.9 µM.

`COc1ccc([C@@H]2CC(=O)c3c(O)cc(OC(=O)c4ccccc4)cc3O2)cc1OC(=O)c1ccccc1` displayed a GI50 in [1] of 46 µM. This GI50 and that of the compound before are within 1.5-fold of each other.

With `COc1ccc([C@@H]2CC(=O)c3c(O)cc(OC(=O)C(C)(C)C)cc3O2)cc1O`, in [1], the GI50 amounted to 31.5 µM. The GI50 values of the last two compounds are within 1.5-fold of each other.

The compound `COc1ccc([C@@H]2CC(=O)c3c(O)cc(OC(=O)c4ccccc4C)cc3O2)cc1OC(=O)c1ccccc1C` showed a GI50 in assay [1] of 48.7 µM.

For the compound `C/C=C/C(=O)Oc1cc(O)c2c(c1)O[C@H](c1ccc(OC)c(O)c1)CC2=O`, it took 16.9 µM to inhibit growth in assay [1] by half (GI50). Against the preceding compound, the GI50 is about 2.9-fold lower.

For the compound `COc1ccc([C@@H]2CC(=O)c3c(O)cc(OC(=O)/C=C/c4ccccc4)cc3O2)cc1OC(=O)/C=C/c1ccccc1`, the GI50 in assay [1] was 21 µM.

In turn, `COc1ccc([C@@H]2CC(=O)c3c(O)cc(OC(=O)c4ccccc4)cc3O2)cc1O` yielded a GI50 in assay [1] of 16.5 µM.

In turn, `COc1ccc([C@@H]2CC(=O)c3c(O)cc(OC(=O)c4ccccc4C)cc3O2)cc1O` came in with a 50% growth inhibitory concentration (GI50) in assay [1] of 22.9 µM.

For `COc1ccc([C@@H]2CC(=O)c3c(O)cc(O)cc3O2)cc1O` [HESPERETIN], the result in [2] and in assay [6] was Active. The Activity in the assay on HCT-116 [3] was 0%; in assay [4], 15%; in the assay with HCT-116 [7], 2%; in the assay on HCT-116 [8] it was 9%. The viability at 50 µM in the assay on HCT-116 [5] came to 88%. The same compound gave a GI50 in assay [1] of 36.1 µM.

As for `COc1ccc([C@@H]2CC(=O)c3c(O)cc(OC(=O)c4ccc(C)cc4)cc3O2)cc1OC(=O)c1ccc(C)cc1`, growth in [1] was halved (GI50) at 71.7 µM.

On to `CCCC(=O)Oc1cc(O)c2c(c1)O[C@H](c1ccc(OC)c(OC(=O)CCC)c1)CC2=O`, for which growth in [1] was halved (GI50) at 13.2 µM. Compared with the last compound, the GI50 is about 5.4-fold lower.

With `CCCC(=O)Oc1cc(O)c2c(c1)O[C@H](c1ccc(OC)c(O)c1)CC2=O`, the outcome (in [9]; with HCT-116 [10]; in assay [11]; in assay [13]; in [14]) was Active. Moreover, the Activity was 0% in the assay with HCT-116 [3]; 50% in [4]; “Tde” with HCT-116 [12]; 5% with HCT-116 [7]; 39% in the assay with HCT-116 [8]; “Tde” in the assay on HCT-116 [15]. Also, the viability at 50 µM in the assay on HCT-116 [5] came to 55%. Further, halving of growth in assay [1] (GI50) required 12 µM.
